ChEMBL document CHEMBL1147875, “Novel 1-oxyl-2-substitutedphenyl-4,4,5,5-tetramethylimidazolines: synthesis, selectively analgesic action, and QSAR analysis” (2007)

Columns and labels:
Mus musculus [1] = assay: Effect on bleeding time in ICR mouse tail at 1.3 mmol/kg, ip after 15 mins; assay type: functional
Procedure, shortened: (§1)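 Mice given 1.30 mmol/kg body weight. Tail bleeding time measured before dosing and at 5, 15, 30 and 60 min after dosing. Saline as vehicle control.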

Aorta [2] = assay: Vasorelaxant activity in rat aortic strips assessed as inhibition of noradrenaline-induced vasoconstriction at 100 umol/l; assay type: functional; design: scale not given: the % may be the effect or the level left
Mus musculus [3] = assay: Analgesic activity in ICR mouse assessed as pain threshold variation at 0.013 mmol/kg, ip after 30 mins by tail flick test; assay type: functional, organism-based
Procedure, shortened: (§2)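 Male ICR mice (25 2 g), 12/12 light/dark cycle, 21 2 °C, acclimated one day. Single ip injection in 0.2 ml saline with 0.01 ml DMSO and 0.02 ml Tween 80. Tail-flick pain threshold measured before dosing (BPT) and at 30 min intervals for 150 min. PTV = (post-dose threshold − BPT)/BPT, averaged per animal. Saline controls; ANOVA, p < 0.05.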

Mus musculus [4] = assay: Analgesic activity in ICR mouse assessed as pain threshold variation at 0.13 mmol/kg, ip after 120 mins by tail flick test; assay type: functional; procedure, shortened: as §2
Mus musculus [5] = assay: Effect on bleeding time in ICR mouse tail at 1.3 mmol/kg, ip after 60 mins; assay type: functional; procedure, shortened: as §1
Mus musculus [6] = assay: Analgesic activity in ICR mouse assessed as pain threshold variation at 0.013 mmol/kg, ip after 60 mins by tail flick test; assay type: functional, organism-based; procedure, shortened: as §2
Mus musculus [7] = assay: Analgesic activity in ICR mouse assessed as pain threshold variation at 0.0013 mmol/kg, ip after 150 mins by tail flick test; assay type: functional, organism-based; procedure, shortened: as §2
Mus musculus [8] = assay: Analgesic activity in ICR mouse assessed as pain threshold variation at 0.0013 mmol/kg, ip after 30 mins by tail flick test; assay type: functional, organism-based; procedure, shortened: as §2
Mus musculus [9] = assay: Analgesic activity in ICR mouse assessed as pain threshold variation at 0.13 mmol/kg, ip after 60 mins by tail flick test; assay type: functional; procedure, shortened: as §2
Aorta [10] = assay: Vasorelaxant activity in rat aortic strips assessed as inhibition of noradrenaline-induced vasoconstriction at 20 umol/l; assay type: functional; design: scale not given: the % may be the effect or the level left
Mus musculus [11] = assay: Effect on bleeding time in ICR mouse tail at 1.3 mmol/kg, ip after 30 mins; assay type: functional; procedure, shortened: as §1
Mus musculus [12] = assay: Analgesic activity in ICR mouse assessed as pain threshold variation at 0.013 mmol/kg, ip after 120 mins by tail flick test; assay type: functional, organism-based; procedure, shortened: as §2
Mus musculus [13] = assay: Analgesic activity in ICR mouse assessed as pain threshold variation at 0.13 mmol/kg, ip after 30 mins by tail flick test; assay type: functional; procedure, shortened: as §2
Mus musculus [14] = assay: Analgesic activity in ICR mouse assessed as pain threshold variation at 0.0013 mmol/kg, ip after 120 mins by tail flick test; assay type: functional, organism-based; procedure, shortened: as §2
Mus musculus [15] = assay: Analgesic activity in ICR mouse assessed as pain threshold variation at 0.013 mmol/kg, ip after 90 mins by tail flick test; assay type: functional, organism-based; procedure, shortened: as §2
Aorta [16] = assay: Vasorelaxant activity in rat aortic strips assessed as inhibition of noradrenaline-induced vasoconstriction at 500 umol/l; assay type: functional; design: scale not given: the % may be the effect or the level left
Mus musculus [17] = assay: Analgesic activity in ICR mouse assessed as pain threshold variation at 0.0013 mmol/kg, ip after 90 mins by tail flick test; assay type: functional, organism-based; procedure, shortened: as §2
Mus musculus [18] = assay: Analgesic activity in ICR mouse assessed as pain threshold variation at 0.0013 mmol/kg, ip after 60 mins by tail flick test; assay type: functional, organism-based; procedure, shortened: as §2
Mus musculus [19] = assay: Analgesic activity in ICR mouse assessed as pain threshold variation at 0.13 mmol/kg, ip after 150 mins by tail flick test; assay type: functional; procedure, shortened: as §2
Mus musculus [20] = assay: Effect on bleeding time in ICR mouse tail at 1.3 mmol/kg, ip after 5 mins; assay type: functional; procedure, shortened: as §1
Mus musculus [21] = assay: Analgesic activity in ICR mouse assessed as pain threshold variation at 0.13 mmol/kg, ip after 90 mins by tail flick test; assay type: functional; procedure, shortened: as §2
Mus musculus [22] = assay: Analgesic activity in ICR mouse assessed as pain threshold variation at 0.013 mmol/kg, ip after 150 mins by tail flick test; assay type: functional, organism-based; procedure, shortened: as §2

`CC1(C)N=C(c2ccccc2F)N([O])C1(C)C` showed a TIME (Mus musculus [1]) of 0.0329 h, an Activity (Aorta [2]) of 14.9% and an Activity (Mus musculus [3]) of 49.3. The Activity (Mus musculus [4]) was 62, the TIME (Mus musculus [5]) was 0.0326 h and the Activity (Mus musculus [6]) was 51.3. For the same molecule, the Activity (Mus musculus [7]) was 44.5, the Activity (Mus musculus [8]) was 31.3 and the Activity (Mus musculus [9]) was 67.8. The Activity (Aorta [10]) was 5%, the TIME (Mus musculus [11]) was 0.0328 h and the Activity (Mus musculus [12]) was 49.8. The Activity (Mus musculus [13]) was 62.2, the Activity (Mus musculus [14]) was 30.4 and the Activity (Mus musculus [15]) was 50.7. For the same molecule, the Activity (Aorta [16]) was 23.4%, the Activity (Mus musculus [17]) was 31.8 and the Activity (Mus musculus [18]) was 33.5. The Activity (Mus musculus [19]) was 86.8, the TIME (Mus musculus [20]) was 0.0331 h and the Activity (Mus musculus [21]) was 63.3. It also gave an Activity (Mus musculus [22]) of 64.5.
For `COc1cc(C2=NC(C)(C)C(C)(C)N2[O])ccc1O`, the TIME (Mus musculus [1]) was 0.0323 h, the Activity (Aorta [2]) was 6.09% and the Activity (Mus musculus [4]) was 43.2. It also gave a TIME (Mus musculus [5]) of 0.0329 h, an Activity (Mus musculus [9]) of 42.9 and an Activity (Aorta [10]) of 5.98%. It also gave a TIME (Mus musculus [11]) of 0.0327 h, an Activity (Mus musculus [13]) of 54.2 and an Activity (Aorta [16]) of 6.55%. It also gave an Activity (Mus musculus [19]) of 40.9, a TIME (Mus musculus [20]) of 0.0327 h and an Activity (Mus musculus [21]) of 66.3.
Molecule `CC1(C)N=C(c2ccccc2)N(O)C1(C)C` has a Time (Mus musculus [1]) of 117.4 s, an Activity (Aorta [2]) of 11.04% and an Activity (Mus musculus [4]) of 32.14. For the same molecule, the Time (Mus musculus [5]) was 118.2 s, the Activity (Mus musculus [9]) was 36.99 and the Activity (Aorta [10]) was 5.44%. For the same molecule, the Time (Mus musculus [11]) was 119.3 s, the Activity (Mus musculus [13]) was 40.6 and the Activity (Aorta [16]) was 17.25%. The Activity (Mus musculus [19]) was 33.48, the Time (Mus musculus [20]) was 118.2 s and the Activity (Mus musculus [21]) was 34.
In the case of `CC1(C)N=C(c2cccc([N+](=O)[O-])c2)N([O])C1(C)C`, the TIME (Mus musculus [1]) is reported as 0.0324 h, the Activity (Aorta [2]) is reported as 22.1% and the Activity (Mus musculus [4]) is reported as 43.5. The TIME (Mus musculus [5]) was 0.0328 h, the Activity (Mus musculus [9]) was 66.4 and the Activity (Aorta [10]) was 6.72%. The TIME (Mus musculus [11]) was 0.0327 h, the Activity (Mus musculus [13]) was 49.8 and the Activity (Aorta [16]) was 34.3%. For the same molecule, the Activity (Mus musculus [19]) was 41.8, the TIME (Mus musculus [20]) was 0.0329 h and the Activity (Mus musculus [21]) was 47.4.
`CC1(C)N=C(c2ccc(Br)cc2)N([O])C1(C)C` was tested, and the TIME (Mus musculus [1]) was 0.0326 h, the Activity (Aorta [2]) was 23% and the Activity (Mus musculus [4]) was 60. For the same molecule, the TIME (Mus musculus [5]) was 0.0326 h, the Activity (Mus musculus [9]) was 35.6 and the Activity (Aorta [10]) was 6.89%. It also gave a TIME (Mus musculus [11]) of 0.0324 h, an Activity (Mus musculus [13]) of 41.3 and an Activity (Aorta [16]) of 34.8%. It also gave an Activity (Mus musculus [19]) of 76.5, a TIME (Mus musculus [20]) of 0.0324 h and an Activity (Mus musculus [21]) of 59.8.
With `CC1(C)N=C(c2ccc([N+](=O)[O-])cc2)N([O])C1(C)C` the TIME (Mus musculus [1]) was 0.0331 h, the Activity (Aorta [2]) was 24.4% and the Activity (Mus musculus [4]) was 35.9. The TIME (Mus musculus [5]) was 0.033 h, the Activity (Mus musculus [9]) was 60.5 and the Activity (Aorta [10]) was 7.36%. The TIME (Mus musculus [11]) was 0.0329 h, the Activity (Mus musculus [13]) was 56.5 and the Activity (Aorta [16]) was 36.5%. For the same molecule, the Activity (Mus musculus [19]) was 52.3, the TIME (Mus musculus [20]) was 0.0332 h and the Activity (Mus musculus [21]) was 58.
In the case of `CC1(C)N=C(c2ccc(Cl)cc2)N([O])C1(C)C`, the TIME (Mus musculus [1]) is reported as 0.0326 h, the Activity (Aorta [2]) is reported as 23.8% and the Activity (Mus musculus [4]) is reported as 50.8. The TIME (Mus musculus [5]) was 0.0326 h, the Activity (Mus musculus [9]) was 66.3 and the Activity (Aorta [10]) was 7.19%. The TIME (Mus musculus [11]) was 0.0328 h, the Activity (Mus musculus [13]) was 59.3 and the Activity (Aorta [16]) was 36.6%. For the same molecule, the Activity (Mus musculus [19]) was 84.5, the TIME (Mus musculus [20]) was 0.0331 h and the Activity (Mus musculus [21]) was 61.7.
Molecule `COc1ccc(C2=NC(C)(C)C(C)(C)N2[O])cc1OC` has a TIME (Mus musculus [1]) of 0.033 h, an Activity (Aorta [2]) of 22.3% and an Activity (Mus musculus [4]) of 78.4. For the same molecule, the TIME (Mus musculus [5]) was 0.0335 h, the Activity (Mus musculus [9]) was 60.2 and the Activity (Aorta [10]) was 6.66%. The TIME (Mus musculus [11]) was 0.0332 h, the Activity (Mus musculus [13]) was 44.9 and the Activity (Aorta [16]) was 33.7%. For the same molecule, the Activity (Mus musculus [19]) was 55.6, the TIME (Mus musculus [20]) was 0.0329 h and the Activity (Mus musculus [21]) was 59.5.
`CC1(C)N=C(c2ccc(Cl)cc2Cl)N([O])C1(C)C` was tested, and the TIME (Mus musculus [1]) was 0.033 h, the Activity (Aorta [2]) was 23% and the Activity (Mus musculus [4]) was 30.5. It also gave a TIME (Mus musculus [5]) of 0.0327 h, an Activity (Mus musculus [9]) of 63.3 and an Activity (Aorta [10]) of 6.86%. The TIME (Mus musculus [11]) was 0.0326 h, the Activity (Mus musculus [13]) was 39.6 and the Activity (Aorta [16]) was 34.8%. For the same molecule, the Activity (Mus musculus [19]) was 14.8, the TIME (Mus musculus [20]) was 0.0329 h and the Activity (Mus musculus [21]) was 48.4.
`CC1(C)N=C(c2ccc(Cl)c(Cl)c2)N([O])C1(C)C` was tested, and the TIME (Mus musculus [1]) was 0.0331 h, the Activity (Aorta [2]) was 22.7% and the Activity (Mus musculus [4]) was 28.8. For the same molecule, the TIME (Mus musculus [5]) was 0.033 h, the Activity (Mus musculus [9]) was 72.8 and the Activity (Aorta [10]) was 6.74%. For the same molecule, the TIME (Mus musculus [11]) was 0.0331 h, the Activity (Mus musculus [13]) was 50.6 and the Activity (Aorta [16]) was 34.4%. It also gave an Activity (Mus musculus [19]) of 27, a TIME (Mus musculus [20]) of 0.0334 h and an Activity (Mus musculus [21]) of 55.7.
